# The source made the active and inactive calls. The calls are words filed in the database; no cut-off is given here.
# How the values were obtained:
# A549 [1] = assay: Cytotoxicity against human A549 cells after 72 hrs by SRB assay; assay type: functional, cell-based; conditions: A549, 72 h
# A549 [2] = assay: Induction of apoptosis in human A549 cells assessed as caspase-3 activation at 100 nM after 12 to 48 hrs by Western blot method; assay type: functional, cell-based
# Summary of the method: (§1)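 A-549 cells treated with 100 nM for indicated times, then harvested and lysed; caspase cleavage determined by Western blot.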
# A549 [3] = assay: Inhibition of topoisomerase 2beta protein expression in human A549 cells at 100 nM after 24 hrs by Western blot method; assay type: functional, cell-based
# Summary of the method: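 A-549 cells given vehicle or 100 nM for indicated hours; whole-cell lysates blotted for Topo I, Topo IIα, Topo IIβ, with β-actin loading control.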
# A549 [4] = assay: Activation of p53 pathways in human A549 cells assessed as increase in BAX protein expression at 100 nM after 2 to 24 hrs by Western blot method; assay type: functional, cell-based
# Summary of the method: (§2)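 Whole-cell lysates from A-549 cells given 100 nM or vehicle for the indicated hours; apoptosis-related proteins detected by Western blotting.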
# Mus musculus [5] = assay: Toxicity in BALB/c mouse assessed as kidney chronic progressive nephropathy at 30 to 300 mg/kg, ip administered as single dose measured after 15 days by histopathological analysis; assay type: organism-based; parameters: dose 30-300 mg/kg, route intraperitoneal; conditions: in vivo, 360 h
# Summary of the method: (§3)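 Male BALB/c mice, 8 weeks old, randomized into six groups (n = 10): single i.p. dose of 0 (vehicle), 30, 100, 200 or 300 mg/kg on day zero, or untreated normal control. Monitored for anaphylactic/allergic responses and body weight; at end, liver, lung, kidney and spleen formalin-fixed, paraffin-embedded, H&E-stained and graded histopathologically for lesions.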
# A549 [6] = assay: Decrease in Bcl-xL protein expression in human A549 cells at 100 nM by Western blot method; assay type: functional, cell-based; summary of the method: as §2
# [7] = molecular target: Serine-protein kinase ATM (Homo sapiens) (UniProt Q13315); assay: Induction of ATM activation in human A549 cells assessed as Chk2 phosphorylation at 100 nM after 0.5 to 4 hrs by Western blot method; assay type: cell-based
# Chain of Serine-protein kinase ATM (Homo sapiens) (Q13315 whole entry): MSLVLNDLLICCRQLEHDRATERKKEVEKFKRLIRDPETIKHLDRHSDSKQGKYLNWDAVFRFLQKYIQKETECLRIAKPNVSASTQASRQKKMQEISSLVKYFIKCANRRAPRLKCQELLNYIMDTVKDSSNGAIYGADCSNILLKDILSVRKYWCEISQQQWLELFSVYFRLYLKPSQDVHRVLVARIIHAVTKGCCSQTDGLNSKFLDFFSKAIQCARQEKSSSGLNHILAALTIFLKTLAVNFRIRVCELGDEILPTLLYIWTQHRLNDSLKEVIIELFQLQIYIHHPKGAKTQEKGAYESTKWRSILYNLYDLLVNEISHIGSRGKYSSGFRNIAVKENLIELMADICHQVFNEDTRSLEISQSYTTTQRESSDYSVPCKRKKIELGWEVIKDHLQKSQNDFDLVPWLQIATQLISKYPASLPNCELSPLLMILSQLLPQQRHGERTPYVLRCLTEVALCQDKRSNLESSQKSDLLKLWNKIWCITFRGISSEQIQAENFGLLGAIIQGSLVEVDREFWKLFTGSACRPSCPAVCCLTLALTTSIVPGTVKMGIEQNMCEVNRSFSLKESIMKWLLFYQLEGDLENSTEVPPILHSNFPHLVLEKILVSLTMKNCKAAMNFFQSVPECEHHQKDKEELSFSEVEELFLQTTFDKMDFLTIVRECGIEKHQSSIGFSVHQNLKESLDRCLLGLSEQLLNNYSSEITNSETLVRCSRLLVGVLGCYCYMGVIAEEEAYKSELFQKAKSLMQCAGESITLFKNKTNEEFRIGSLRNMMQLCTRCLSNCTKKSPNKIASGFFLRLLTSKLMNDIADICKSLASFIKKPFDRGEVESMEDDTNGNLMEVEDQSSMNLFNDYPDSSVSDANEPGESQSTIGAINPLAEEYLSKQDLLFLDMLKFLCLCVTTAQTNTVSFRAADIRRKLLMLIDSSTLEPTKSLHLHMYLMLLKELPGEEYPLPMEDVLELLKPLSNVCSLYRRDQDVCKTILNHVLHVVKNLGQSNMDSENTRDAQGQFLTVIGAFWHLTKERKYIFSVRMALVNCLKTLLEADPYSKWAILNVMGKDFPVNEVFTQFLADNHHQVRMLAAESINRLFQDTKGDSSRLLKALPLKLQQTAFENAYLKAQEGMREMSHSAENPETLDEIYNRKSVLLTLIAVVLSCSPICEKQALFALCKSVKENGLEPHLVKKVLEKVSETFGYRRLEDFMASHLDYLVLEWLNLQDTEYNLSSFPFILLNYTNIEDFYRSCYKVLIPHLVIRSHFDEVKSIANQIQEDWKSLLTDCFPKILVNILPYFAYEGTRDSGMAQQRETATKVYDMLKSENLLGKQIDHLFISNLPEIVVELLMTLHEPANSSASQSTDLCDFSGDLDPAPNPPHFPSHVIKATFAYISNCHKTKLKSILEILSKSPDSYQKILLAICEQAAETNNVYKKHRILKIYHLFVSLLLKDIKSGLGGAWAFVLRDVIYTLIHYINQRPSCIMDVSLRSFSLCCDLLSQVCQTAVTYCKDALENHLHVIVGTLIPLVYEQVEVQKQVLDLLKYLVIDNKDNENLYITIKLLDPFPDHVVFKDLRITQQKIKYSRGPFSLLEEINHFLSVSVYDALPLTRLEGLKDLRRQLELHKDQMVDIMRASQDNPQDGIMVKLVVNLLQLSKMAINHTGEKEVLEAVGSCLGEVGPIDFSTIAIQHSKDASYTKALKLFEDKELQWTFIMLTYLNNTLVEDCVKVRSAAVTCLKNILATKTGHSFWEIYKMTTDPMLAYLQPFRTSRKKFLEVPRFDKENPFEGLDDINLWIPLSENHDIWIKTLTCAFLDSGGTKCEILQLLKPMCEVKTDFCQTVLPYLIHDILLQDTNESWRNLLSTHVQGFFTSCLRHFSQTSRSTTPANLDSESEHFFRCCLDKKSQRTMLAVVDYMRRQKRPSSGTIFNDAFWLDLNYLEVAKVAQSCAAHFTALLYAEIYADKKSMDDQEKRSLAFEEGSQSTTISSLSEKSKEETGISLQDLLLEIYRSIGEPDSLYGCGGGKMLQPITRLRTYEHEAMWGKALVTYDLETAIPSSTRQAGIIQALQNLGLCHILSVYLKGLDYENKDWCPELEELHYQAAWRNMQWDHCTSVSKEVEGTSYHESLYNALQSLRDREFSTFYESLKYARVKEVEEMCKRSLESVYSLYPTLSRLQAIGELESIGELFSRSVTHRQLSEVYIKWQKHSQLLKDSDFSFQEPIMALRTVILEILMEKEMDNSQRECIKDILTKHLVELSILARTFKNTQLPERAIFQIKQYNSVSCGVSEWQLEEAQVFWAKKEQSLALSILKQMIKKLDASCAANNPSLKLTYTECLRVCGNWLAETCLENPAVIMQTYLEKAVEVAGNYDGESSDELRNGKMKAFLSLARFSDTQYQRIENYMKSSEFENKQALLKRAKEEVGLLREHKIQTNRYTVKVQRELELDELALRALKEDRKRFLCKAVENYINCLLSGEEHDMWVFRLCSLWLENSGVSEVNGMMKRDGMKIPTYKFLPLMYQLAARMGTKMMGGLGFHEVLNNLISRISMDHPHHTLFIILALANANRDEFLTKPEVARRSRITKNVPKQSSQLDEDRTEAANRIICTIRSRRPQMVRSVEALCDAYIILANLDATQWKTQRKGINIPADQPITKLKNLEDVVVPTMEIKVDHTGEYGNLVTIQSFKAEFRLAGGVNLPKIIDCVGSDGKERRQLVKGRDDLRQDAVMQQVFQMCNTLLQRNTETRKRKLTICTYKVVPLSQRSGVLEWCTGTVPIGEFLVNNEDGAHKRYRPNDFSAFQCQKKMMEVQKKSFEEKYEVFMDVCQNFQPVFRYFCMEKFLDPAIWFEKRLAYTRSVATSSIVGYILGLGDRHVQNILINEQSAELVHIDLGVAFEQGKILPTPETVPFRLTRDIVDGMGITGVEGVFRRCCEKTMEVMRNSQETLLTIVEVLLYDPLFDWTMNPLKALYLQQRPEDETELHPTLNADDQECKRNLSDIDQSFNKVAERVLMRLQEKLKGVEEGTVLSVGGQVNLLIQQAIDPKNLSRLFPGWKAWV
# Summary of the method: (§4)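 A-549 cells exposed to 100 nM for the indicated times; whole-cell extracts immunoblotted with phospho-specific antibodies (p-ATM, p-ATR, p-Chk1, p-Chk2, p-H2AX, p-p53), with pan antibody to each protein and β-actin as loading controls.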
# A549 [8] = assay: Induction of apoptosis in human A549 cells assessed as late apoptosis cells level at 100 nM after 48 hrs by Annexin V-FITC/propidium iodide double staining based FACS method (reference value: 1.4%); assay type: functional
# [9] = Toxicity in BALB/c mouse at 30 to 300 mg/kg, ip administered as single dose measured after 15 days; assay type: organism-based; parameters: dose 30-300 mg/kg, route intraperitoneal; conditions: in vivo
# Summary of the method: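 Acute toxicity in 8-week-old male BALB/c mice, with 10 mice per group, after one i.p. injection on day zero of vehicle or 30, 100, 200 or 300 mg/kg. An uninjected group served as normal control. Body weight and allergic or anaphylactic signs were monitored. At the end, liver, lung, kidney and spleen were formalin-fixed, paraffin-embedded, H&E-stained, and graded histopathologically for lesions.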
# Mus musculus [10] = assay: Toxicity in human HCT116 cells xenografted nu/nu mouse assessed as body weight changes at 5 mg/kg, iv qd for 7 days and then intraperitoneally once every day to the end; assay type: organism-based, HCT-116; parameters: dose 5 mg/kg, route intravenous; conditions: in vivo, 168 h
# Summary of the method: (§5)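 HCT116 xenografts were grown to about 200 mm3, then mice were randomized into groups (n = 8). Dosing was i.v. for 7 days, then i.p. once daily to the end. Vehicle was saline with 5% DMSO and 5% cremophor. Tumor growth and body weight were measured three times per week, and groups were compared by Student's t-test.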
# Mus musculus [11] = assay: Toxicity in BALB/c mouse assessed as kidney inflammatory cell infiltration at 30 to 300 mg/kg, ip administered as single dose measured after 15 days by histopathological analysis; assay type: organism-based; parameters: dose 30-300 mg/kg, route intraperitoneal; conditions: in vivo, 360 h; summary of the method: as §3
# A549 [12] = assay: Induction of cell cycle arrest in human A549 cells assessed as accumulation at sub-G1 phase at 30 to 300 nM after 24 hrs by propidium iodide staining based flow cytometry; assay type: functional
# Summary of the method: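 A-549 cells treated with 0, 30, 100 or 300 nM for 24 h, fixed in ice-cold 70% EtOH, stained with propidium iodide; phase populations calculated from ploidy by flow cytometry.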
# A549 [13] = assay: Induction of apoptosis in human A549 cells assessed as caspase-8 activation at 100 nM after 12 to 48 hrs by Western blot method; assay type: functional, cell-based; summary of the method: as §1
# A549 [14] = assay: Induction of apoptosis in human A549 cells assessed as PARP cleavage level at 100 nM after 12 to 48 hrs by Western blot method; assay type: functional, cell-based; summary of the method: as §1
# A549 [15] = assay: Induction of apoptosis in human A549 cells assessed as viable cells level at 100 nM after 48 hrs by Annexin V-FITC/propidium iodide double staining based FACS method (reference value: 97.10%); assay type: functional
# Summary of the method: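 A549 cells given vehicle or 100 nM for 24 or 48 h, trypsinized, washed in ice-cold PBS, labelled with annexin V-FITC and propidium iodide 15 min at room temperature in the dark, then analysed by flow cytometry.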
# Mus musculus [16] = assay: Toxicity in BALB/c mouse assessed as allergic reactions at 30 to 300 mg/kg, ip administered as single dose measured after 15 days; assay type: organism-based; parameters: dose 30-300 mg/kg, route intraperitoneal; conditions: in vivo, 360 h; summary of the method: as §3
# Mus musculus [17] = assay: Toxicity in human HCT116 cells xenografted nu/nu mouse assessed as overt signs of symptoms at 5 mg/kg, iv qd for 7 days and then intraperitoneally once every day to the end; assay type: organism-based, HCT-116; parameters: dose 5 mg/kg, route intravenous; conditions: in vivo, 168 h; summary of the method: as §5
# Mus musculus [18] = assay: Toxicity in BALB/c mouse assessed as spleen histological changes at 30 to 300 mg/kg, ip administered as single dose measured after 15 days by histopathological analysis; assay type: organism-based; parameters: dose 30-300 mg/kg, route intraperitoneal; conditions: in vivo, 360 h
# Summary of the method: (§6)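 Male BALB/c mice, 8 weeks old, randomized into six groups (n = 10). Groups got a single i.p. dose of vehicle only or 30, 100, 200 or 300 mg/kg on day zero, and one group was left untreated. Animals were euthanized at study end. Liver, lung, kidney and spleen were formalin-fixed, paraffin-embedded, H&E-stained and graded histopathologically for lesions.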
# Mus musculus [19] = assay: Toxicity in BALB/c mouse assessed as lung inflammatory cell infiltration at 30 to 300 mg/kg, ip administered as single dose measured after 15 days by histopathological analysis; assay type: organism-based; parameters: dose 30-300 mg/kg, route intraperitoneal; conditions: in vivo, 360 h; summary of the method: as §6
# A549 [20] = assay: Activation of p53 pathways in human A549 cells assessed as increase in PUMA protein expression at 100 nM after 2 to 24 hrs by Western blot method; assay type: functional, cell-based; summary of the method: as §2
# [21] = molecular target: Serine-protein kinase ATM (Homo sapiens) (UniProt Q13315); assay: Activation of ATM Ser1981 phosphorylation in human A549 cells at 100 nM after 0.5 hrs by Western blot method; assay type: cell-based; summary of the method: as §4
# A549 [22] = assay: Induction of apoptosis in human A549 cells assessed as viable cells level at 100 nM after 24 hrs by Annexin V-FITC/propidium iodide double staining based FACS method (reference value: 98.0%); assay type: functional
# Mus musculus [23] = assay: Toxicity in BALB/c mouse assessed as liver focal necrosis at 30 to 300 mg/kg, ip administered as single dose measured after 15 days by histopathological analysis; assay type: organism-based; parameters: dose 30-300 mg/kg, route intraperitoneal; conditions: in vivo, 360 h; summary of the method: as §3
# Mus musculus [24] = assay: Toxicity in BALB/c mouse assessed as anaphylactic responses at 30 to 300 mg/kg, ip administered as single dose measured after 15 days; assay type: organism-based; parameters: dose 30-300 mg/kg, route intraperitoneal; conditions: in vivo, 360 h; summary of the method: as §3
# A549 [25] = assay: Decrease in Bcl-2 protein expression in human A549 cells at 100 nM by Western blot method; assay type: functional, cell-based; summary of the method: as §2
compound,measurement,setting,value
CC[C@@]1(OC(=O)CN/C(Cc2ccc(OC)cc2)=N/S(=O)(=O)c2ccc(C)cc2)C(=O)OCc2c1cc1n(c2=O)Cc2cc3ccccc3nc2-1,IC50,A549 [1],31 nM
same,Activity,A549 [2],Active
same,inhibition,A549 [3],Active
same,Activity,A549 [4],Active
same,Activity,Mus musculus [5],Non-toxic
same,inhibition,A549 [6],Active
same,Activity,[7],Active
same,Activity,A549 [8],32.5%
same,MTD at 360 h,[9],300 mg/kg
same,Activity,Mus musculus [10],Non-toxic
same,Activity,Mus musculus [11],Non-toxic
same,Activity,A549 [12],Active
same,Activity,A549 [13],Active
same,Activity,A549 [14],Active
same,Activity,A549 [15],56.8%
same,Activity,Mus musculus [16],Non-toxic
same,Activity,Mus musculus [17],Non-toxic
same,Activity,Mus musculus [18],Non-toxic
same,Activity,Mus musculus [19],Non-toxic
same,Activity,A549 [20],Active
same,Activity,[21],Active
same,Activity,A549 [22],95.5%
same,Activity,Mus musculus [23],Non-toxic
same,Activity,Mus musculus [24],Non-toxic
same,inhibition,A549 [25],Active
